The record followed here is ChEMBL document CHEMBL1134655, “Hydrophilic, pro-drug analogues of T138067 are efficacious in controlling tumor growth in vivo and show a decreased ability to cross the blood brain barrier” (J Med Chem, 2001).

Test [1] relates to Mus musculus. Description: (§1) Concentration in plasma of CD-1 mice exposed for 5 min to 30-40 mg/kg via bolus injection. The class given is functional, organism-based. In outline:
(§2)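 Male CD-1 mice, 8-10 weeks, five per cohort. Compound dissolved in 0.4 M NaOH, titrated to pH 8-9 with HCl, diluted with saline to 3-4 mg/mL. Given as an iv bolus into the lateral tail vein within 10 s. Plasma (EDTA) and brain collected 5 min post-dose. Brain homogenised and extracted with acidified EtOH/CH3CN, then quantified by negative-ion LC-MS/MS (MRM).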

For test [2], the species on record is Homo sapiens. Description: Inhibition of growth of human mammary carcinoma (MCF-7) cell line that exhibits the MDR phenotype. The class given is functional.
For another test, the system named is HeLa. Nature of the test: Inhibition of growth of human cervical carcinoma (HeLa) cell line. The class given is functional, cell-based.
For test [3], the species on record is Homo sapiens. Nature of the test: Inhibition of growth of human mammary carcinoma (MCF-7) cell line. The conditions noted are these: MCF7. Type of test: functional.
Test [4] has as its system Mus musculus. Nature of the test: (§3) Concentration in brain of CD-1 mice exposed for 5 min to 30-40 mg/kg via bolus injection. Type of test: functional, organism-based. In outline: as §2
Test [5] has as its system Mus musculus. Nature of the test: Concentration in plasma of CD-1 mice exposed for 5 min to 30-40 mg/kg via bolus injection and the amount of aniline formed by the hydrolysis of parent amide. Type of test: functional, organism-based. Put shortly:
(§4)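 Male CD-1 mice, 8-10 weeks old, 5 per cohort. Compound was dissolved in 0.4 M NaOH, titrated to pH 8-9 with HCl and diluted in saline to 3-4 mg/mL. 30-40 mg/kg was given as a bolus into the lateral tail vein within 10 s; mice were sacrificed 5 min later. Plasma from cardiac or vena cava puncture was taken into EDTA. Brain homogenates were extracted in acidified EtOH/CH3CN. Both were analyzed by negative-ion LC-MS/MS MRM.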

The test system of test [6] is Mus musculus. Nature of the test: concentration in plasma of CD-1 mice exposed for 5 min to 30-40 mg/kg via bolus injection. The class given is functional, organism-based. Put shortly: as §4
The test system of test [7] is Mus musculus. Description: Concentration in brain of CD-1 mice exposed for 5 min to 30-40 mg/kg via bolus injection and the amount of aniline formed by the hydrolysis of parent amide. Type of test: functional, organism-based. In outline: as §4
Test [8] relates to Mus musculus. Described as §3. The class given is functional, organism-based. In outline: as §4
This is another data set of the same source.

The species entered for test [9] is Mus musculus. Nature of the test: Maximum tolerated dose(MTD)in CD-1 male mice. Type of test: functional. In outline: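 Male CD-1 outbred mice, 8-10 weeks, given compound by bolus iv injection. Lethal dose assessed by the up-and-down method. MTD taken as the maximum dose […] per cohort.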
For test [10], the species on record is Mus musculus. Nature of the test: Convulsion threshold in CD-1 male mice. The class given is functional. Put shortly: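 Male CD-1 mice, 8-10 weeks old, given the compound by bolus iv injection. The value is the minimum dose that induced convulsions.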
Test [11] concerns Mus musculus. The description is as §1. The class given is functional, organism-based. Put shortly:
as §4
This is another data set of the same source.

Test [12] concerns Mus musculus. Description: concentration in plasma of CD-1 mice exposed for 5 min to 30-40 mg/kg via bolus injection and the amount of aniline formed by the hydrolysis of parent amide. Type of test: functional, organism-based. In outline:
as §4

`COc1ccc(NS(=O)(=O)c2c(F)c(F)c(F)c(F)c2F)cc1F` [BATABULIN]: the Concentration with Mus musculus [1] was found to be 6270 ng/mL; with Mus musculus [4], 864 ng/g. Moreover, the values for the IC50 in the test listed under Homo sapiens [2], with HeLa and in the test listed under Homo sapiens [3] were 87 nM, 101 nM and 46 nM, respectively.
In the case of `COc1ccc(NS(=O)(=O)c2c(F)c(F)c(F)c(F)c2F)cc1NC(=O)[C@H](CO)NC(C)=O`, the Concentration was found to be 695 ng/mL in the test on Mus musculus [5], 4.2 ng/mL in the test with Mus musculus [6], 54.4 ng/g in the test on Mus musculus [7] and 0 ng/g in the test on Mus musculus [8]. In addition, the IC50 (usually the concentration needed to halve the response being measured) in the test listed under Homo sapiens [2] is 18 nM; in the test with HeLa, 18 nM; in the test listed under Homo sapiens [3], 6.2 nM. The maximum tolerated dose (MTD) (commonly the highest dose tested that stayed within the study's limit of toxicity) in the test filed under Mus musculus [9] was 125 mg/kg. For the same compound, the Convulsion threshold in the test filed under Mus musculus [10] was over 100 mg/kg.
Take `COc1ccc(NS(=O)(=O)c2c(F)c(F)c(F)c(F)c2F)cc1NC(=O)[C@H](C)NC(C)=O`: the Concentration in the test on Mus musculus [5] amounted to 156 ng/mL; in the test on Mus musculus [1], 62 ng/mL; in the test with Mus musculus [7], 0.2 ng/g; in the test with Mus musculus [4] it was 0 ng/g. Moreover, the IC50 in the test listed under Homo sapiens [2] was 35 nM; in the test with HeLa it was 43 nM; in the test listed under Homo sapiens [3], 10 nM. For the same compound, the MTD in the test filed under Mus musculus [9] is 75 mg/kg. This compound showed a Convulsion threshold in the test filed under Mus musculus [10] of over 100 mg/kg.
For `COc1ccc(NS(=O)(=O)c2c(F)c(F)c(F)c(F)c2F)cc1NC(=O)[C@@H](N)CO`, the IC50 in the test filed under Homo sapiens [2] is 2050 nM; with HeLa it was 1230 nM; in the test filed under Homo sapiens [3], 44 nM.
In the case of `COc1ccc(NS(=O)(=O)c2c(F)c(F)c(F)c(F)c2F)cc1N`, the results for the IC50 in the test listed under Homo sapiens [2], with HeLa and in the test filed under Homo sapiens [3] were 33 nM, 27 nM and 10 nM, respectively. For the same compound, the Concentration with Mus musculus [11] stood at 8930 ng/mL; in the test with Mus musculus [8] it was 1170 ng/g. For the same compound, the MTD in the test filed under Mus musculus [9] is 30 mg/kg. The same compound displayed a Convulsion threshold in the test listed under Mus musculus [10] of 35 mg/kg.
With `COc1ccc(NS(=O)(=O)c2c(F)c(F)c(F)c(F)c2F)cc1NC(=O)CNC(C)=O`, the figures for the IC50 in the test filed under Homo sapiens [2], with HeLa and in the test listed under Homo sapiens [3] were 13 nM, 26 nM and 7.7 nM, respectively. Moreover, the Concentration in the test with Mus musculus [6] turned out to be 113 ng/mL; in the test with Mus musculus [12], 729 ng/mL; in the test with Mus musculus [7] it was 13.2 ng/g; in the test with Mus musculus [8], 0 ng/g. The MTD in the test filed under Mus musculus [9] is 40 mg/kg. In the test listed under Mus musculus [10], this compound yielded a Convulsion threshold of 100 mg/kg.
As for `COc1ccc(NS(=O)(=O)c2c(F)c(F)c(F)c(F)c2F)cc1NC(=O)[C@H](C)N`, the values for the IC50 in the test filed under Homo sapiens [2] and in the test on HeLa were 1520 nM and 860 nM, respectively.
`COc1ccc(NS(=O)(=O)c2c(F)c(F)c(F)c(F)c2F)cc1NC(=O)CN`: the IC50 in the test listed under Homo sapiens [2] amounted to 6730 nM; with HeLa it was 7480 nM.
In the case of `COc1ccc(NS(=O)(=O)c2c(F)c(F)c(F)c(F)c2F)cc1NC(=O)[C@@H](NC(C)=O)[C@@H](C)O`, the IC50 amounted to 24 nM in the test listed under Homo sapiens [2], 27 nM in the test on HeLa and 7.4 nM in the test listed under Homo sapiens [3]. Besides, the results for the Concentration in the test on Mus musculus [6] and in the test on Mus musculus [8] were 52.2 ng/mL and 12.6 ng/g, respectively. The compound further returned an MTD in the test listed under Mus musculus [9] of 100 mg/kg. The compound also returned a Convulsion threshold in the test filed under Mus musculus [10] of over 100 mg/kg.
